Measurements taken from ChEMBL document CHEMBL1140145, “Identification of non-nucleoside DNA synthesis inhibitors of vaccinia virus by high-throughput screening” (J Med Chem, 2008).
pEC50, pIC50: −log10 of the molar value. Activity calls are given as the source filed them. No cut-off for these calls is given here.

Columns and labels:
[1] = tested on: Vaccinia virus; test: Inhibition of Vaccinia virus DNA synthesis in by rapid plate assay; format: functional, organism-based; conditions: Orthopoxvirus vaccinia
[2] = tested on: Vaccinia virus; test: Antiviral activity against Vaccinia virus WR in BSC1 cells assessed as reduction in plaque formation after 20 hrs; format: functional, organism-based; conditions: Orthopoxvirus vaccinia, BSC-1, 20 h
[3] = Cytotoxicity against african green monkey BSC1 cells after 20 hrs WST-1 based assay; format: cell-based, BSC-1; conditions: chlorocebus aethiops, read-out: TC50
Method in brief: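 Uninfected BS-C-1 cells in phenol red-free medium, seeded 5000 (20 h), 1000 (3-day) or 200 (5-day) cells/well, exposed next day to compound in two-fold serial dilutions (top 200 µM; 1% DMSO final) at 37°C. WST-1 added 30 min, A450 read. Triplicates; percent cytotoxicity vs DMSO fitted four-parameter sigmoidal for TC50.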

[4] = tested on: Vaccinia virus; test: Antiviral activity against Vaccinia virus WR in BSC1 cells assessed as protection from virus-induced lysis of cell monolayer after 20 hrs; format: functional, organism-based; conditions: Orthopoxvirus vaccinia, BSC-1, 20 h
[5] = tested on: Vaccinia virus; test: Antiviral activity against Vaccinia virus WR in BSC1 cells assessed as retention of antiviral potency by measuring exogenous double stranded DNA trapping; format: functional, organism-based; conditions: Orthopoxvirus vaccinia, BSC-1

| SMILES | pIC50 [1] | pEC50 [2] | CC50 at 20 h [3] | pEC50 [4] | Activity [5] |
| --- | --- | --- | --- | --- | --- |
| COc1ccc2c(C)nc(N/C(N)=N/C(C)=O)nc2c1 | 4.80 | 4.40 | 90 µM |  |  |
| COc1ccc(Nc2nc(N3CCN(C)CC3)nc3ccccc23)c(OC)c1 |  | 4.40 | 192 µM | 4.74 | inactive |
| CN(C)CCN(C(=O)c1ccco1)c1nc2cc3c(cc2s1)OCO3 | 4.54 | 4.00 | > 200 µM |  |  |
| CCN1CCN(CCCNC(=O)c2ccc3c(c2)NC(=O)/C(=C\C(=O)c2ccc(OC)cc2)N3)CC1 | 4.44 |  | > 200 µM |  |  |
| CCN1/C(=C/c2ccc3ccccc3[n+]2CC)Sc2cc(NC(C)=O)ccc21 | 4.82 | 3.70 | > 200 µM |  |  |
| Cc1ccc(C)n1-c1cccc(C(=O)O)c1 | 4.00 |  | > 200 µM |  |  |
| CN(c1ccccc1C(=O)O)S(=O)(=O)c1ccc2c3c(cccc13)C(=O)N2 | 4.12 |  | > 200 µM |  |  |
| COc1ccc2c(C)nc(NC(=N)/N=C(\C)c3ccccc3C(=O)O)nc2c1 | 4.89 | 4.30 | 164 µM |  |  |
| CCS(=O)(=O)N1CCN=C1SCc1ccc(Cl)cc1Cl | 3.73 | 4.60 | 166 µM | 4.05 | Active |
| COc1ccc2cc3cc(C(=O)NCCN(C)C)oc3nc2c1 |  | 4.12 | > 200 µM |  |  |
| OCC(O)Cn1c2ccc(Br)cc2c2cc(Br)ccc21 (centres undefined) |  | 5.00 | 29 µM | 4.64 | inactive |
| COC(=O)c1c(NC(=O)c2ccc(OC)cc2)sc2c1CCN(C(C)C)C2 |  | 4.60 | 87 µM | 4.40 | inactive |
| CCOC(=O)c1c(NC(=O)/C=C/C(=O)O)sc(C)c1-c1ccccc1 | 3.43 | 4.60 | 159 µM | 4.52 | Active |
| Oc1ccc(C2(c3ccc(O)cc3)CCCC2)cc1 | 4.15 | 4.12 | 35 µM |  |  |
| Cc1nc2ccccc2c2oc(C(=O)NCCN(C)C3CCCCC3)cc12 |  | 4.60 | 143 µM | 4.39 | inactive |
| CCN1CCCC1CNC(=O)c1ccc2c(c1)sc1nc(-c3cccc(OC)c3)cn12 (centres undefined) | 4.33 | 4.30 | 75 µM |  |  |
| COC(=O)C(C(=O)OC)C(Nc1ccccc1)c1ccccc1 (centres undefined) | 3.20 |  | > 200 µM |  |  |
| CCN1C(=O)/C(=C\C=C\c2ccco2)C(=O)NC1=S | 3.80 | 4.92 | 72 µM |  |  |
| CN(C)CCOC(=O)c1ccc2[nH]c3c(c2c1)CSCC3 [TIPINDOLE] | 3.94 | 4.00 | > 200 µM |  |  |
| C=C1C(C(=O)NCc2ccco2)C1C(=O)NCc1ccco1 (centres undefined) | 3.57 |  | > 200 µM |  |  |
| Cc1c(C)n(CCN(C)C)c2ccc(C(=O)OCCN(C)C)cc12 [AMINDOCATE] | 4.59 | 4.12 | > 200 µM |  |  |
| N#CC1=C(SCc2ccccc2)SC(c2ccccc2O)NC1=O (centres undefined) | 3.60 | 3.82 | > 200 µM |  |  |
| O=C(O)C1Nc2ccccc2C2C=CCC12 (centres undefined) | < 3.40 |  | > 200 µM |  |  |
| CN(C)CC(O)Cn1c2ccc(Cl)cc2c2cc(Cl)ccc21 (centres undefined) | 4.92 | 5.00 | 17 µM |  |  |
| O=C(/C=C/c1ccco1)/C=C/c1ccco1 | 4.60 | 4.12 | > 200 µM |  |  |
| C/N=C1/c2c(C)c3cc(OC)ccc3n2CCN1C | 4.05 | 4.12 | > 200 µM |  |  |
| C[n+]1ccc(/C=C/c2ccc3c(c2)OCO3)c2ccccc21 | 4.62 | 4.12 | > 200 µM |  |  |

| SMILES | pIC50 [1] | pEC50 [2] | CC50 at 20 h [3] | pEC50 [4] | Activity [5] |
| --- | --- | --- | --- | --- | --- |
| CC1CCN(CCCNC(=O)c2cc3c(=O)n(C)c4ccccc4c3s2)CC1 | 4.72 |  | 75 µM |  |  |
| CC(C)c1ccc(C2Nc3ccc(C(=O)O)cc3C3C=CCC32)cc1 (centres undefined) | 4.00 | 4.00 | > 200 µM |  |  |
| N=C(N)Nc1nc(-c2ccccc2)c2ccccc2n1 | 4.68 | 4.30 | 49 µM |  |  |
| c1ccc(CNc2ccc3c(ccc4c5ccccc5[nH]c34)n2)cc1 | 3.94 | 5.00 | 26 µM |  |  |
| CC1=NN(c2cccc(C(=O)O)c2)C(=O)/C1=C\c1ccc(-c2cccc(Cl)c2C)o1 | 4.85 | 4.30 | > 200 µM |  |  |
| CN(C)Cc1ccc2ccc3cccc4ccc1c2c34 |  | 5.00 | 20 µM | 4.60 | inactive |
| CCOC(=O)c1cc(-c2ccccc2)n(-c2ccc(C(=O)O)cc2)c1C | 3.92 | 4.00 | > 200 µM |  |  |
| O=C(O)c1ccc2c(c1)NC(=O)C(CSCc1ccccc1Cl)N2 (centres undefined) | 3.35 |  | > 200 µM |  |  |
| CN(C)CCNC(=O)c1cc2c(s1)-c1ccc(Cl)cc1SC2 | 4.43 | 5.30 | 3.9 µM |  |  |
| Cc1cc2c(cc3c(=O)n(CC(=O)NCCN4CCOCC4)ncn32)s1 |  | 4.60 | 100 µM | 4.64 | inactive |
| Cc1ccc2oc(=O)c3cc(C(=O)NCCN4CCCCC4C)sc3c2c1 (centres undefined) | 4.60 | 4.30 | 147 µM |  |  |
| CN1CCc2c(-c3cccs3)nc(OCc3ccccc3Br)c(C#N)c2C1 | 3.95 | 4.40 | 82 µM |  |  |
| COc1ccc(Nc2cc(C(F)(F)F)ccc2Cl)c(C(=O)O)c1 | 4.54 | 4.00 | > 200 µM |  |  |
| Nc1[nH]c(=S)sc1C(=O)Nc1nccs1 | 4.39 |  | > 200 µM |  |  |
| O=C(O)c1cc(Cc2ccc(O)c(C(=O)O)c2)ccc1O | 4.29 |  | > 200 µM |  |  |
| O=C1/C(=C/c2ccc(Br)o2)CC/C1=C\c1ccc(Br)o1 | 4.02 |  | > 200 µM |  |  |
| Cc1cc(OCC(=O)NC(Cc2c[nH]c3ccccc23)C(=O)O)cc(C)c1Cl (centres undefined) | 4.14 | 3.70 | > 200 µM |  |  |
| O=C1NC(=S)N(c2ccccc2)C(=O)/C1=C\C=C\c1ccco1 | 3.84 | 4.30 | > 200 µM |  |  |
| CN(C)CCCNc1c2c(nc3ccccc13)CCC2 | 4.49 | 4.30 | 172 µM |  |  |
| c1ccc2nc3c(nc2c1)c1ccccc1n3CCN1CCOCC1 | 4.55 | 4.52 | 72 µM |  |  |
| O=C(O)c1cc(-c2cccs2)nc2ccc(Br)cc12 | 4.20 | 4.00 | > 200 µM |  |  |
| CCN1CCCC1CNC(=O)c1cc2c(=O)n(C)c3ccccc3c2n1C (centres undefined) |  | 4.00 | 135 µM | 4.01 | inactive |
| CN1CCN(c2cc(-c3ccc(F)cc3)nc(-c3ccccc3)n2)CC1 |  | 5.22 | 23 µM | 4.92 | inactive |
| CC1=NN(c2ccccc2)C(=O)/C1=C\c1cn(CC(O)CN2CCCCC2)c2ccccc12 (centres undefined) | 4.62 | 4.60 | 79 µM |  |  |
| CN(C)/C=C/C=C1C(=O)CCCC1=O | 4.07 |  | > 200 µM |  |  |
| S=c1nc(-c2ccco2)c2c(=S)[nH]c(=S)[nH]c2[nH]1 | 3.85 |  | > 200 µM |  |  |
| O=C1N=C(Nc2cccc(C(=O)O)c2)S/C1=C\c1ccc(-c2ccc(C(=O)O)cc2)o1 | 4.52 |  | > 200 µM |  |  |
